For series [1], the system named is HCV genotype 1b RNA replication. As to the kind of experiment: HCV genotype 1b subgenomic replicon assay in Huh-7 cells. In kind it is cell-based, Hepatitis C virus (HCV). As to conditions: for EC90: Hepatitis C virus, GETYPE1B, Huh-7, read-out: Anti HCV activity EC90. Put shortly:
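Each assay was run in replicate. Values are the mean and SD of three replicates.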
(Replicon systems follow genome replication, usually without infectious particles.)

Series [2] relates to Huh-7 cells. As to the kind of experiment: Cytotoxicity in Huh-7 cells. As to conditions: all four tested cell lines (Huh-7, PBM, CEM, Vero). In kind it is cell-based.

Entries after “also recorded” stand apart in the source; their conditions may differ. Where only a bound is given, the exact number is not on record here.

Take `O=c1ccn([C@@H]2O[C@H](CO)[C@@H](O)C2(Br)Br)c(=O)[nH]1` [Compound 10a]: the “Concentration up to which no antiviral (anti-HCV) activity was shown” value in series [1] (HCV genotype 1b replicon, Huh-7 cells) was greater than 33 µM.
One may read the EC90 as the concentration needed for an effect of 90%. Regarding `Nc1ccn([C@@H]2O[C@H](CO)[C@@H](O)C2(Br)Br)c(=O)n1` [Compound 10b], the EC90 in series [1] was greater than 10 µM.
`CC(C)OC(=O)[C@H](C)N[P@](=O)(OC[C@H]1O[C@@H](n2ccc(=O)[nH]c2=O)C(Br)(Br)[C@@H]1O)Oc1ccccc1` [Compound 13a]: in series [2], the “Cellular toxicity (in words)” value is given as “non-toxic; also recorded: no observed toxicity”.
Turning to `CC(C)OC(=O)[C@H](C)N[P@](=O)(OC[C@H]1O[C@@H](n2cnc3c(N)ncnc32)C(Br)(Br)[C@@H]1O)Oc1ccccc1` [Compound 13c], the EC90 in series [1] was greater than 10 µM.
Same read-out and setting: the value for `CC(C)OC(=O)[C@H](C)N[P@](=O)(OC[C@H]1O[C@@H](n2cnc3c(=O)[nH]c(N)nc32)C(Br)(Br)[C@@H]1O)Oc1ccccc1` [Compound 13d] was greater than 10 µM.

The values are drawn from paper PMC5693771 (Bioorganic & medicinal chemistry letters, 2017).
